Source: the M2OR odorant receptor database

Experiments:
Details in all cases: stereoisomer not certain
[1] = molecular target: OR10A2 (Homo sapiens) (UniProt Q9H208)
Outline: (§1)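 Assay methods differ from source to source, frequently being transient luciferase assays in mammalian cell lines. For each receptor–molecule pair, the label responsive (active) applies when the original authors judged the measured signal statistically different from baseline, and non-responsive (inactive) applies otherwise.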

[2] = molecular target: OR10A3 (Homo sapiens) (UniProt P58181)
Outline: as §1

[3] = molecular target: OR10A4 (Homo sapiens) (UniProt Q9H209)
Chain of OR10A4 (Homo sapiens) (Q9H209 whole entry): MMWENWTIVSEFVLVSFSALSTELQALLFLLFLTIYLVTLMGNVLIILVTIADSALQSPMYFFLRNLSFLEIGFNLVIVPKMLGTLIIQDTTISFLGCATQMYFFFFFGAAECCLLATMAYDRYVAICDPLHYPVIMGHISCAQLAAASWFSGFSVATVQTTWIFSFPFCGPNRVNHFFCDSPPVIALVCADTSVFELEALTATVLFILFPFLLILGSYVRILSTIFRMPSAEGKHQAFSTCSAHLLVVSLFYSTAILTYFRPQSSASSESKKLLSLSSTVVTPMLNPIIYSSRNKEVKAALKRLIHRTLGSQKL
Outline: as §1

[4] = molecular target: OR10A5 (Homo sapiens) (UniProt Q9H207)
Outline: as §1

[5] = molecular target: OR10A6 (Homo sapiens) (UniProt Q8NH74)
Chain of OR10A6 (Homo sapiens) (Q8NH74 whole entry): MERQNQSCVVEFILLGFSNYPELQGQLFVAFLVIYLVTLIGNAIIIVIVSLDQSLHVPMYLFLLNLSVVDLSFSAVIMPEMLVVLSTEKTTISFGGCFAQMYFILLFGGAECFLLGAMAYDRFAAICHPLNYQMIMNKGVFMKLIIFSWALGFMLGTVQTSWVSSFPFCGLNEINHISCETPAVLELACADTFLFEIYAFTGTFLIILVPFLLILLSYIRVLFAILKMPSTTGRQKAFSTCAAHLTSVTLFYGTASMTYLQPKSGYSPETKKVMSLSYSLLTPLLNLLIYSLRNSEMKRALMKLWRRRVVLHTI
Outline: as §1

[6] = molecular target: OR10A7 (Homo sapiens) (UniProt Q8NGE5)
Chain of OR10A7 (Homo sapiens) (Q8NGE5 whole entry): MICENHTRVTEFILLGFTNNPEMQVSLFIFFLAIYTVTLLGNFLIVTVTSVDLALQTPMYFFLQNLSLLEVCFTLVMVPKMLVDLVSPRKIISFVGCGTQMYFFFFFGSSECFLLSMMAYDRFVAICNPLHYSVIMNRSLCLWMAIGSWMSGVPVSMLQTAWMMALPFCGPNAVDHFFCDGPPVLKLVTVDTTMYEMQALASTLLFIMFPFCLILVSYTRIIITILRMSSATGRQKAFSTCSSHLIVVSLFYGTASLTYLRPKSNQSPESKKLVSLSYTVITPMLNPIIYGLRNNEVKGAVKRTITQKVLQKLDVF
Outline: as §1

[7] = molecular target: OR10AD1 (Homo sapiens) (UniProt Q8NGE0)
Chain of OR10AD1 (Homo sapiens) (Q8NGE0 whole entry): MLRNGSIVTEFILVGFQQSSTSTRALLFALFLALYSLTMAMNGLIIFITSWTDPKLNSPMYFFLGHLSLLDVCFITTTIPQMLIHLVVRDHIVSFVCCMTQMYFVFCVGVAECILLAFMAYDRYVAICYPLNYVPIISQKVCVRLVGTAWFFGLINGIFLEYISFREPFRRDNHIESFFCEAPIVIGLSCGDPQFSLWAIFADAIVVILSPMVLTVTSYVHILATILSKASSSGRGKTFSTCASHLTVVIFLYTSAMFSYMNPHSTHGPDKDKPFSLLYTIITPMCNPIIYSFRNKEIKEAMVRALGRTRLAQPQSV
Outline: as §1

[8] = molecular target: OR10AG1 (Homo sapiens) (UniProt Q8NH19)
Chain of OR10AG1 (Homo sapiens) (Q8NH19 whole entry): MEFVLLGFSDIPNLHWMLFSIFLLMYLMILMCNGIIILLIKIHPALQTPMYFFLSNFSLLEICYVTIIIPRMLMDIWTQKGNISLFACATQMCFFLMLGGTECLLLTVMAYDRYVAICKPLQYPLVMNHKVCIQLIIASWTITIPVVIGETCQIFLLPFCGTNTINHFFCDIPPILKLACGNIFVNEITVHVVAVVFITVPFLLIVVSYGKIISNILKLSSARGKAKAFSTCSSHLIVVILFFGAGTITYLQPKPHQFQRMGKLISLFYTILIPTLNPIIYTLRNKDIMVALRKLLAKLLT
Outline: as §1

[9] = molecular target: OR10C1 (Homo sapiens) (UniProt Q96KK4)
Chain of OR10C1 (Homo sapiens) (Q96KK4 whole entry): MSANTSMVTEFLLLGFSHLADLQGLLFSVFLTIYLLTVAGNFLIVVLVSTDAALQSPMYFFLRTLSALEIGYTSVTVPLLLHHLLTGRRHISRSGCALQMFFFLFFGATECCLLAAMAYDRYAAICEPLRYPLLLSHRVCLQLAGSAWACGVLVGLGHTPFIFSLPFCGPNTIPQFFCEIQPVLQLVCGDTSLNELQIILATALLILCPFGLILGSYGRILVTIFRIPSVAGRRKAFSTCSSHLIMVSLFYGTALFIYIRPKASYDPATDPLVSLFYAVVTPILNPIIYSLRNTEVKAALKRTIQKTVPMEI
Outline: as §1

[10] = molecular target: OR10D3 (Homo sapiens) (UniProt Q8NH80)
Outline: as §1

[11] = molecular target: OR10G2 (Homo sapiens) (UniProt Q8NGC3)
Chain of OR10G2 (Homo sapiens) (Q8NGC3 whole entry): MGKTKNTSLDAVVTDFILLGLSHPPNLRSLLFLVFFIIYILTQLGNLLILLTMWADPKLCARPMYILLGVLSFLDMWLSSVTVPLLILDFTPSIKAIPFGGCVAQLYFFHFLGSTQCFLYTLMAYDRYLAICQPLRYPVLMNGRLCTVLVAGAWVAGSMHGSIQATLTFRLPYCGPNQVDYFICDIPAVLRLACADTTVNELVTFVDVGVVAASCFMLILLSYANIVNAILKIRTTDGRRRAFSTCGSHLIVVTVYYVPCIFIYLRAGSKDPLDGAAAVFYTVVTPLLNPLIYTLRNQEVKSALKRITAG
Outline: as §1

[12] = molecular target: OR10G3 (Homo sapiens) (UniProt Q8NGC4)
Chain of OR10G3 (Homo sapiens) (Q8NGC4 whole entry): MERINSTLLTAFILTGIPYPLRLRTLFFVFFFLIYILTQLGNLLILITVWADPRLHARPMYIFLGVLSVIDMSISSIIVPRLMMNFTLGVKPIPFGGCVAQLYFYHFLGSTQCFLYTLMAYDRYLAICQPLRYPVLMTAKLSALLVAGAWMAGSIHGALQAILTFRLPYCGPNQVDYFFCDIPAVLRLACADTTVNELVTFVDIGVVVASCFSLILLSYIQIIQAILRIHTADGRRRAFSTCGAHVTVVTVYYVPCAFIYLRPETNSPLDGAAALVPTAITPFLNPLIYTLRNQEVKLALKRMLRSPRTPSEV
Outline: as §1

[13] = molecular target: OR10G4 (Homo sapiens) (UniProt Q8NGN3)
Chain of OR10G4 (Homo sapiens) (Q8NGN3 whole entry): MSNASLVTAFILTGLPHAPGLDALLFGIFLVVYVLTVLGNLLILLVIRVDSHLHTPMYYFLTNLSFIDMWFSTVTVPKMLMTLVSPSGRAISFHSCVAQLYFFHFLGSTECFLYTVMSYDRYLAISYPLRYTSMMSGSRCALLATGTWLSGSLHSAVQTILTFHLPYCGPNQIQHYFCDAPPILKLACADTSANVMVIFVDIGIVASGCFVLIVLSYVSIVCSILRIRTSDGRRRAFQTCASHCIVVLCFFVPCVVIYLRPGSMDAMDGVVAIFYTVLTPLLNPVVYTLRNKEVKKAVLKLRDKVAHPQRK
Outline: as §1

[14] = molecular target: OR10G6 (Homo sapiens) (UniProt Q8NH81)
Chain of OR10G6 (Homo sapiens) (Q8NH81 whole entry): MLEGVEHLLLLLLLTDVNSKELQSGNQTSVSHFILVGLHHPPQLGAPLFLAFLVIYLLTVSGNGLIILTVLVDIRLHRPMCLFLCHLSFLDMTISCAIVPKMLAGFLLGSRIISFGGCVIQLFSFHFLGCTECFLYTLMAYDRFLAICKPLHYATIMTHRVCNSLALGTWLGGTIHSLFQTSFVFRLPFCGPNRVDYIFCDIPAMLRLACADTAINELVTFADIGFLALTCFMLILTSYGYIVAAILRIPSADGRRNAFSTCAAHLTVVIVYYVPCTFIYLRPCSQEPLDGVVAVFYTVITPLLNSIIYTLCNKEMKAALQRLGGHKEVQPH
Outline: as §1

[15] = molecular target: OR10G7 (Homo sapiens) (UniProt Q8NGN6)
Chain of OR10G7 (Homo sapiens) (Q8NGN6 whole entry): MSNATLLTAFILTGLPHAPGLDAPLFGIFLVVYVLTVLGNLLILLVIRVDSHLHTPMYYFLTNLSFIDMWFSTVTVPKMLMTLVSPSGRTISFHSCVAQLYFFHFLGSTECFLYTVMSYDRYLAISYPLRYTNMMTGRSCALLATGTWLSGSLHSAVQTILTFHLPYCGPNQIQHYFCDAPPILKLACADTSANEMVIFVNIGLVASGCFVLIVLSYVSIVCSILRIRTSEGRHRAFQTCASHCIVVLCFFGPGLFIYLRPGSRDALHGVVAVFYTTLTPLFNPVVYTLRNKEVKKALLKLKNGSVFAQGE
Outline: as §1

[16] = molecular target: OR10G8 (Homo sapiens) (UniProt Q8NGN5)
Chain of OR10G8 (Homo sapiens) (Q8NGN5 whole entry): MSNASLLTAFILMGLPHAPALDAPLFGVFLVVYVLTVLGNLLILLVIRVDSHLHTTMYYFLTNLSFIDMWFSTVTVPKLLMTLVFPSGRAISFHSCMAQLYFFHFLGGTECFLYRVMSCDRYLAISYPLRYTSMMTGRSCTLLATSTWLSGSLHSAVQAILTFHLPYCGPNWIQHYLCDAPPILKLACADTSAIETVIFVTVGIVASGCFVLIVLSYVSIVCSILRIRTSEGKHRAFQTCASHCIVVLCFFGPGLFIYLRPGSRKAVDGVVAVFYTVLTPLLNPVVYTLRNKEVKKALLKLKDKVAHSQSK
Outline: as §1

[17] = molecular target: OR10G9 (Homo sapiens) (UniProt Q8NGN4)
Chain of OR10G9 (Homo sapiens) (Q8NGN4 whole entry): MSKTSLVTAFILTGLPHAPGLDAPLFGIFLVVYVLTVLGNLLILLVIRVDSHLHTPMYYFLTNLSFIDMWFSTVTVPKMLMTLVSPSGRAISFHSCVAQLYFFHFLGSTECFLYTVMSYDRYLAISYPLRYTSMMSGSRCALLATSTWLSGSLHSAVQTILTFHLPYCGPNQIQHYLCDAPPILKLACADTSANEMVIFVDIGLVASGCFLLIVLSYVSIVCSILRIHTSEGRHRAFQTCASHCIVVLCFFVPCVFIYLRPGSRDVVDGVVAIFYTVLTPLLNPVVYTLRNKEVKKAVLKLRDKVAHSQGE
Outline: as §1

[18] = molecular target: OR10H1 (Homo sapiens) (UniProt Q9Y4A9)
Chain of OR10H1 (Homo sapiens) (Q9Y4A9 whole entry): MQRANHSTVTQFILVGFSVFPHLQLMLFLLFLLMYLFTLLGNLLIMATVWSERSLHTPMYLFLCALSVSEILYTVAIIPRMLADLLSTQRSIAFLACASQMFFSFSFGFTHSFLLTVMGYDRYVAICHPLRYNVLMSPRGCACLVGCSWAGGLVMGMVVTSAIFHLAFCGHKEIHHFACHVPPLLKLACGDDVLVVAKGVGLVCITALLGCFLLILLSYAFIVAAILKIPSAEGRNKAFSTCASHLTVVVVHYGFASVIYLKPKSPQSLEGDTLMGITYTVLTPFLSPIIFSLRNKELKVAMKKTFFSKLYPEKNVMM
Outline: as §1

[19] = molecular target: T1, OR10H2 (Homo sapiens) (UniProt O60403)
T1 sequence (whole entry): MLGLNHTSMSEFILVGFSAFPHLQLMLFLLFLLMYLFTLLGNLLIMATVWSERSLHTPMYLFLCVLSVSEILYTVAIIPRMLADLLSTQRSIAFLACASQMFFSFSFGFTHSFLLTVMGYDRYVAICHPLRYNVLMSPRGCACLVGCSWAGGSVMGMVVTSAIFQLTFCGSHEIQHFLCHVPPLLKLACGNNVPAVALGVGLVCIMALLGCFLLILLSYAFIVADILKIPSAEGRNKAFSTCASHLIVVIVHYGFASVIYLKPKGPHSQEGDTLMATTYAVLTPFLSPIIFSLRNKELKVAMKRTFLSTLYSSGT
Outline: as §1

[20] = molecular target: OR10AC1 (Homo sapiens) (UniProt Q8NH08)
Outline: as §1

Chain of OR10A2 (Homo sapiens) (Q9H208 whole entry): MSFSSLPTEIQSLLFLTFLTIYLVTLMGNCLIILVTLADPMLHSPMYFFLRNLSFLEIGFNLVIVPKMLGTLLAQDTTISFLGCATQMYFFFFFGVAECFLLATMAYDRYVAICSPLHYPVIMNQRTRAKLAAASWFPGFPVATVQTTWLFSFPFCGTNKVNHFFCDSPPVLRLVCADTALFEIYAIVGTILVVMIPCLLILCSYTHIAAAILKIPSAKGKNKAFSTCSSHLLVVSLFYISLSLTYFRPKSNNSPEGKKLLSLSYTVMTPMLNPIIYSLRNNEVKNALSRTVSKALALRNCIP

Row | SMILES | odorant receptor agonist call [1] | odorant receptor agonist call [2] | odorant receptor agonist call [3] | odorant receptor agonist call [4] | odorant receptor agonist call [5] | odorant receptor agonist call [6] | odorant receptor agonist call [7] | odorant receptor agonist call [8] | odorant receptor agonist call [9] | odorant receptor agonist call [10] | odorant receptor agonist call [11] | odorant receptor agonist call [12] | odorant receptor agonist call [13] | odorant receptor agonist call [14] | odorant receptor agonist call [15] | odorant receptor agonist call [16] | odorant receptor agonist call [17] | odorant receptor agonist call [18] | odorant receptor agonist call [19] | odorant receptor agonist call [20]
1 | C=CCOC(=O)Cc1ccccc1 | inactive | inactive | inactive | inactive | inactive | inactive | inactive | inactive | inactive | inactive | inactive | inactive | inactive | inactive | inactive | inactive | inactive | inactive | inactive | 
2 | O=CC=Cc1ccccc1 |  |  |  |  |  |  |  |  |  |  |  |  |  |  |  |  |  |  | active | 
3 | Cc1c([N+](=O)[O-])c(C)c([N+](=O)[O-])c(C(C)(C)C)c1[N+](=O)[O-] | inactive |  | inactive | inactive | inactive | inactive | inactive | inactive | inactive |  | inactive | inactive | inactive | inactive | inactive | inactive | inactive | inactive | inactive | inactive
